Experiments:
Type in all cases: functional
SK-MEL-28 = assay: Growth inhibition of human SK-MEL-28 cells after 48 hrs by coulter counting analysis; conditions: SK-MEL-28, 48 h
In short: (§1)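 Five-dose NCI-60 follow-up, 0.01–100 µM, made from DMSO stock in buffered saline (final DMSO <1%), in duplicate wells. Cells in RPMI 1640 with 10% FBS at 6×10^4 cells/ml, 37 °C, 5% CO2, 48 h. Cells diluted tenfold in saline, Coulter-counted and corrected for dilution. GI50, TGI and LC50 taken from log concentration–percent growth curves.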

786-0 = assay: Growth inhibition of human 786-0 cells after 48 hrs by coulter counting analysis; conditions: 786-0, 48 h
In short: (§2)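 NCI five-dose screen at 0.01-100 µM, diluted from DMSO stocks in buffered saline (final DMSO <1%). Cells at 6×10^4 cells/ml in RPMI 1640 with 10% FBS, in duplicate wells, at 37 °C under 5% CO2 for 48 h. Cells diluted tenfold in saline and Coulter-counted. GI50, TGI and LC50 taken from log concentration-growth inhibition curves.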

NCI-H226 = assay: Growth inhibition of human NCI-H226 cells after 48 hrs by coulter counting analysis; conditions: NCI-H226, 48 h; in short: as §1
CCRF-CEM = assay: Growth inhibition of human CCRF-CEM cells after 48 hrs by coulter counting analysis; in short: as §2
MDA-MB-435 = assay: Growth inhibition of human MDA-MB-435 cells after 48 hrs by coulter counting analysis; conditions: MDA-MB-435, 48 h; in short: as §2
[1] = Growth inhibition of human NCI-ADR-RES cells after 48 hrs by coulter counting analysis; in short: as §1
A498 = assay: Growth inhibition of human A498 cells after 48 hrs by coulter counting analysis; conditions: A498, 48 h; in short: as §2
[2] = Growth inhibition of human OVCAR5 cells after 48 hrs by coulter counting analysis; conditions: OVCAR-5, 48 h; in short: as §1
[3] = Growth inhibition of human HOP92 cells after 48 hrs by coulter counting analysis; conditions: HOP-92, 48 h; in short: as §2
[4] = Growth inhibition of human HCC2998 cells after 48 hrs by coulter counting analysis; conditions: HCC 2998, 48 h; in short: as §2
ACHN = assay: Growth inhibition of human ACHN cells after 48 hrs by coulter counting analysis; in short: as §2
A549 = assay: Growth inhibition of human A549/ATCC cells after 48 hrs by coulter counting analysis; conditions: A549, 48 h; in short: as §2
[5] = Growth inhibition of human SF295 cells after 48 hrs by coulter counting analysis; conditions: SF-295, 48 h; in short: as §1
CAKI-1 = assay: Growth inhibition of human CAKI-1 cells after 48 hrs by coulter counting analysis; conditions: CAKI-1, 48 h; in short: as §2
MCF7 [6] = assay: Growth inhibition of human MCF7 cells after 48 hrs by coulter counting analysis; conditions: MCF7, 48 h; in short: as §2
SK-MEL-2 = assay: Growth inhibition of human SK-MEL-2 cells after 48 hrs by coulter counting analysis; conditions: SK-MEL-2, 48 h; in short: as §1
NCI-H23 = assay: Growth inhibition of human NCI-H23 cells after 48 hrs by coulter counting analysis; conditions: NCI-H23, 48 h; in short: as §1
KM12 [7] = assay: Growth inhibition of human KM12 cells after 48 hrs by coulter counting analysis; conditions: KM12, 48 h; in short: as §2
[8] = Growth inhibition of human NCI60 cells after 48 hrs by coulter counting analysis; conditions: NCI60, 48 h
In short: (§3)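 Five-dose screen (0.01-100 µM, DMSO-solubilized, under 1% DMSO final), cells in RPMI 1640 + 10% FBS at 6×10^4 cells/ml, duplicate wells, 37 °C, 5% CO2, 48 h. Cells then diluted tenfold in saline and counted by Coulter counter with dilution correction. Controls held buffer/saline/DMSO at matching dilutions. GI50 derived from log concentration-percent growth inhibition curves.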

[9] = Growth inhibition of human UACC62 cells after 48 hrs by coulter counting analysis; conditions: UACC-62, 48 h
In short: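 NCI five-dose screen, 0.01-100 µM, from DMSO stocks diluted in buffer saline (final DMSO <1%). Cells grown in RPMI 1640 + 10% FBS, seeded at 6×10^4 cells/ml, in duplicate wells. Exposure 48 h at 37 °C, 5% CO2. Cells diluted 10-fold in saline and counted by Coulter counter. GI50 derived from log concentration–percent growth inhibition curves. Controls carried matching PBS/saline/DMSO.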

SK-MEL-5 = assay: Growth inhibition of human SK-MEL-5 cells after 48 hrs by coulter counting analysis; conditions: SK-MEL-5, 48 h; in short: as §1
SNB-19 = assay: Growth inhibition of human SNB19 cells after 48 hrs by coulter counting analysis; conditions: SNB-19, 48 h; in short: as §1
HL-60(TB) = assay: Growth inhibition of human HL-60(TB) cells after 48 hrs by coulter counting analysis; conditions: HL-60, 48 h; in short: as §3
[10] = Growth inhibition of human SF539 cells after 48 hrs by coulter counting analysis; conditions: SF-539, 48 h; in short: as §1
SN12C = assay: Growth inhibition of human SN12C cells after 48 hrs by coulter counting analysis; in short: as §1
DU-145 = assay: Growth inhibition of human DU145 cells at 10 uM after 48 hrs by sulforhodamine B assay relative to control; conditions: DU-145, 48 h, read-out: GI
In short: (§4)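 NCI-60 primary screen at a single dose of 10 µM with 48 h continuous exposure. Growth or viability read by sulforhodamine B protein staining and expressed as percent growth inhibition versus untreated cells.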

RPMI-8226 = assay: Growth inhibition of human RPMI8226 cells at 10 uM after 48 hrs by sulforhodamine B assay relative to control; conditions: RPMI-8226, 48 h, read-out: GI
In short: (§5)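 NCI-60 primary screen at a single 10 µM dose. Continuous 48 h exposure, with growth or viability estimated by sulforhodamine B protein staining. Reported as percent growth inhibition of treated cells relative to untreated growth.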

NCI-H460 = assay: Growth inhibition of human NCI-H460 cells at 10 uM after 48 hrs by sulforhodamine B assay relative to control; conditions: NCI-H460, 48 h, read-out: GI; in short: as §5
[11] = Growth inhibition of human OVCAR8 cells at 10 uM after 48 hrs by sulforhodamine B assay relative to control; conditions: OVCAR-8, 48 h, read-out: GI; in short: as §5
MCF7 [12] = assay: Growth inhibition of human MCF7 cells at 10 uM after 48 hrs by sulforhodamine B assay relative to control; conditions: MCF7, 48 h, read-out: GI; in short: as §4
KM12 [13] = assay: Growth inhibition of human KM12 cells at 10 uM after 48 hrs by sulforhodamine B assay relative to control; conditions: KM12, 48 h, read-out: GI; in short: as §4
[14] = Growth inhibition of human MOLT4 cells at 10 uM after 48 hrs by sulforhodamine B assay relative to control; conditions: MOLT-4, 48 h, read-out: GI; in short: as §5

SMILES: COc1c2ccoc2c(/C=C/C=O)c2oc(-c3ccccc3)cc(=O)c12
- GI50 (SK-MEL-28): 2.73 µM
- GI50 (786-0): 26.9 µM
- GI50 (NCI-H226): 4.14 µM
- GI50 (CCRF-CEM): 1.85 µM
- GI50 (MDA-MB-435): 4.83 µM
- GI50 [1]: 3.01 µM
- GI50 (A498): 7.44 µM
- GI50 [2]: 22.3 µM
- GI50 [3]: 11.5 µM
- GI50 [4]: 16.1 µM
- GI50 (ACHN): 20.8 µM
- GI50 (A549): 21.5 µM
- GI50 [5]: 13.6 µM
- GI50 (CAKI-1): 15.4 µM
- GI50 (MCF7 [6]): 2.72 µM
- GI50 (SK-MEL-2): 10.6 µM
- GI50 (NCI-H23): 2.44 µM
- GI50 (KM12 [7]): 16.5 µM
- LC50 [8]: 87.1 µM
- TGI [8]: 35.5 µM
- GI50 [9]: 5.45 µM
- GI50 (SK-MEL-5): 3.04 µM
- GI50 (SNB-19): 12 µM
- GI50 (HL-60(TB)): 2.33 µM
- GI50 [10]: 3.59 µM
- GI50 (SN12C): 2.71 µM

SMILES: C=CCc1c2c(c(OC)c3ccoc13)C(=O)/C(=C/c1ccccc1OC)O2
- GI50 (SK-MEL-28): 5.21 µM
- GI50 (786-0): 6.29 µM
- inhibition of growth at 10 µM (DU-145): 65%
- GI50 (NCI-H226): 3.22 µM
- GI50 (CCRF-CEM): 3.44 µM
- GI50 (MDA-MB-435): 3.12 µM
- GI50 [1]: 2.82 µM
- GI50 (A498): 5.81 µM
- GI50 [2]: 3.57 µM
- GI50 [3]: 2.07 µM
- GI50 [4]: 2.85 µM
- inhibition of growth at 10 µM (RPMI-8226): 71%
- GI50 (ACHN): 4.32 µM
- GI50 (A549): 4.12 µM
- GI50 [5]: 3.67 µM
- GI50 (CAKI-1): 3.15 µM
- GI50 (MCF7 [6]): 2.92 µM
- inhibition of growth at 10 µM (NCI-H460): 69%
- GI50 (SK-MEL-2): 6.06 µM
- GI50 (NCI-H23): 2.88 µM
- inhibition of growth at 10 µM [11]: 61%
- GI50 (KM12 [7]): 3.49 µM
- inhibition of growth at 10 µM (MCF7 [12]): 67%
- LC50 [8]: 100 µM
- TGI [8]: 58.9 µM
- GI50 [9]: 4.14 µM
- GI50 (SK-MEL-5): 3.91 µM
- GI50 (SNB-19): 5.83 µM
- GI50 [10]: 5.45 µM
- GI50 (SN12C): 4.85 µM

SMILES: COc1ccc(-c2cc(=O)c3c(OC)c4ccoc4c(/C=C/C=O)c3o2)cc1
- GI50 (SK-MEL-28): 2.52 µM
- GI50 (786-0): 16.8 µM
- GI50 (NCI-H226): 2.93 µM
- GI50 (CCRF-CEM): 1.09 µM
- GI50 (MDA-MB-435): 2.81 µM
- GI50 [1]: 2.84 µM
- GI50 (A498): 17.2 µM
- GI50 [2]: 11.7 µM
- GI50 [3]: 16.8 µM
- GI50 [4]: 13.7 µM
- GI50 (ACHN): 19.3 µM
- GI50 (A549): 18.5 µM
- GI50 [5]: 3.4 µM
- GI50 (CAKI-1): 5.03 µM
- GI50 (MCF7 [6]): 1.63 µM
- GI50 (SK-MEL-2): 9.06 µM
- GI50 (NCI-H23): 2.8 µM
- GI50 (KM12 [7]): 12.3 µM
- LC50 [8]: 72.4 µM
- TGI [8]: 26.3 µM
- GI50 [9]: 1.77 µM
- GI50 (SK-MEL-5): 1.69 µM
- GI50 (SNB-19): 3.16 µM
- GI50 (HL-60(TB)): 2.72 µM
- GI50 [10]: 4.14 µM
- GI50 (SN12C): 2.32 µM

SMILES: COc1c(C(=O)/C=C/c2ccccc2)c(O)cc2occc12
- GI50 (SK-MEL-28): 7.03 µM
- GI50 (786-0): 16.2 µM
- inhibition of growth at 10 µM (DU-145): 75%
- GI50 (NCI-H226): 6.03 µM
- GI50 (MDA-MB-435): 3.21 µM
- GI50 [1]: 2.42 µM
- GI50 (A498): 7.97 µM
- GI50 [2]: 5.67 µM
- inhibition of growth at 10 µM (KM12 [13]): 64%
- GI50 [3]: 1.64 µM
- GI50 [4]: 3.76 µM
- inhibition of growth at 10 µM (RPMI-8226): 86%
- GI50 (ACHN): 4.51 µM
- GI50 (A549): 8.62 µM
- GI50 [5]: 7.83 µM
- GI50 (CAKI-1): 8.07 µM
- GI50 (MCF7 [6]): 3.52 µM
- GI50 (SK-MEL-2): 12.4 µM
- inhibition of growth at 10 µM [14]: 89%
- GI50 (NCI-H23): 6.12 µM
- GI50 (KM12 [7]): 3.71 µM
- inhibition of growth at 10 µM (MCF7 [12]): 76%
- LC50 [8]: 55 µM
- TGI [8]: 18.6 µM
- GI50 [9]: 4.15 µM
- GI50 (SK-MEL-5): 3.87 µM
- GI50 (SNB-19): 7.33 µM
- GI50 [10]: 3.22 µM
- GI50 (SN12C): 4.48 µM

Source: ChEMBL document CHEMBL3286372, “Design, synthesis and structure-activity relationship of novel semi-synthetic flavonoids as antiproliferative agents” (2014)
